These results are taken from ChEMBL document CHEMBL4334460, “Madecassic Acid Derivatives as Potential Anticancer Agents: Synthesis and Cytotoxic Evaluation” (2019).

Holding throughout (type): functional
Assay [1] deals with CCRF-CEM. As to the kind of experiment: Antiproliferative activity against human CCRF-CEM cells assessed as cell growth at 10 uM after 48 hrs by sulforhodamine B assay relative to control. The settings on record: pooled result: one value given for 60 cell lines, strains, targets or settings, read-out: Activity. In a few lines:
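NCI-60 one-dose screen: cells exposed to test compound at a single 10 μM concentration, viability after 48 h read by sulforhodamine B staining; value is growth percent versus negative control, with a time-zero cell control used to determine total cell growth.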

Another assay relates to HCT-15. The experiment in a line: Antiproliferative activity against human HCT15 cells assessed as growth inhibition after 48 hrs by sulforhodamine B assay. The settings on record: HCT-15, 48 h.
The test system of the next assay is UO-31. The experiment in a line: Antiproliferative activity against human UO31 cells assessed as growth inhibition after 48 hrs by sulforhodamine B assay. The settings on record: UO-31, 48 h. The essentials: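 NCI-60 five-dose follow-up, run only when the one-dose screen indicated activity. Doses 100 μM down to 0.01 μM in log steps (0.01, 0.1, 1, 10, 100 μM). 48 h incubation with sulforhodamine B read-out. A time-zero cell control allowed calculation of GI50 from % growth vs concentration dose–response curves.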

Assay [2] has as its system CCRF-CEM. The experiment in a line: Antiproliferative activity against human CCRF-CEM cells assessed as growth inhibition after 48 hrs by sulforhodamine B assay. Particulars: pooled result: one value given for 58 cell lines, strains, targets or settings.
The subject of a further assay is COLO 205. The experiment in a line: Induction of cell cycle arrest in human COLO205 cells assessed as increase in accumulation of cells at G2/M phase at 2 uM after 24 hrs by PI/RNase staining based flow cytometry (reference value: 18.6%). The essentials: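 Positive-control arm of the COLO 205 cell-cycle assay: nocodazole 2 μM for 24 h. Culture conditions as above (RPMI, 10% FBS, 37 °C, 5% CO2). Ethanol-fixed cells stained with PI/RNase 40 min at 37 °C and analysed by imaging cytometry for phase distribution. Three independent experiments.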

Calls of active or inactive are those of the source. No cut-off for these calls is given here.

As to `COC(=O)[C@]12CC[C@@H](C)[C@H](C)[C@H]1C1=CC[C@@H]3[C@@]4(C)C[C@@H](OC(C)=O)[C@H](OC(C)=O)[C@@](C)(COC(C)=O)[C@@H]4[C@H](O)C[C@@]3(C)[C@]1(C)CC2`, the growth at 10 µM in the assay with CCRF-CEM [1] was determined as 8%. Also, the GI50 with HCT-15, in the assay on UO-31 and in the assay with CCRF-CEM [2] was 1.7 µM each time.

Turning to `COC(=O)[C@]12CC[C@@H](C)[C@H](C)[C@H]1C1=CC[C@@H]3[C@@]4(C)C[C@@H](O)[C@H](O)[C@@]5(C)COC(=C45)C[C@@]3(C)[C@]1(C)CC2`, in the assay with CCRF-CEM [1], the growth at 10 µM is 85.8%.

`COC(=O)[C@]12CC[C@@H](C)[C@H](C)[C@H]1C1=CC(=O)[C@@H]3[C@@]4(C)C[C@@H](OC(C)=O)[C@H](OC(C)=O)[C@@](C)(COC(C)=O)[C@@H]4C(=O)C[C@@]3(C)[C@]1(C)CC2`: in the assay on CCRF-CEM [1], the growth at 10 µM worked out at 45.8%.

Consider `COC(=O)[C@]12CC[C@@H](C)[C@H](C)[C@H]1C1=CC[C@@H]3[C@@]4(C)CC(=O)[C@H](O)[C@@]5(C)COC(=C45)C[C@@]3(C)[C@]1(C)CC2`, for which the growth at 10 µM with CCRF-CEM [1] is -62.9%. Moreover, the GI50 in the assay on HCT-15, with UO-31 and in the assay with CCRF-CEM [2] was 18.2 µM each time.

Regarding `COC(=O)[C@]12CC[C@@H](C)[C@H](C)[C@H]1C1=CC[C@@H]3[C@@](C)(CC#N)C4=C(C[C@@]3(C)[C@]1(C)CC2)OC[C@]4(C)C=O`, the growth at 10 µM in the assay on CCRF-CEM [1] was -18.1%. Besides, the GI50 in the assay with HCT-15, in the assay with UO-31 and in the assay with CCRF-CEM [2] was 4.9 µM each time.

On to `COC(=O)[C@]12CC[C@@H](C)[C@H](C)[C@H]1C1=CC[C@@H]3[C@@]4(C)C[C@@H](OC(=O)c5ccco5)[C@H](O)[C@@](C)(CO)[C@@H]4[C@H](O)C[C@@]3(C)[C@]1(C)CC2`, for which the growth at 10 µM in the assay on CCRF-CEM [1] is -83%. Further, the 50% growth inhibitory concentration (GI50) in the assay on HCT-15, with UO-31 and with CCRF-CEM [2] was 2.3 µM each time.

Take `COC(=O)[C@]12CC[C@@H](C)[C@H](C)[C@H]1C1=CC[C@@H]3[C@@]4(C)C[C@@H](O)[C@H](O)[C@@](C)(CO)C4=CC[C@@]3(C)[C@]1(C)CC2`: the growth at 10 µM with CCRF-CEM [1] was -55.4%. Moreover, the GI50 in the assay with HCT-15, with UO-31 and with CCRF-CEM [2] was 17 µM throughout.

As for `COC(=O)[C@]12CC[C@@H](C)[C@H](C)[C@H]1C1=CC[C@@H]3[C@@]4(C)CC(=O)[C@H](O)[C@@](C)(CO)[C@@H]4C(=O)C[C@@]3(C)[C@]1(C)CC2`, the growth at 10 µM in the assay on CCRF-CEM [1] was -22.4%. Also, the GI50 with HCT-15, in the assay on UO-31 and in the assay with CCRF-CEM [2] was 10 µM in each case.

As for `COC(=O)[C@]12CC[C@@H](C)[C@H](C)[C@H]1C1=CC[C@@H]3[C@@]4(C)C=C(O)C(=O)C(C)=C4C(=O)C[C@@]3(C)[C@]1(C)CC2`, the growth at 10 µM in the assay on CCRF-CEM [1] came to 67.8%.

`C[C@H]1[C@H](C)CC[C@]2(C(=O)O)CC[C@]3(C)C(=CC[C@@H]4[C@@]5(C)C[C@@H](O)[C@H](O)[C@@](C)(CO)[C@@H]5[C@H](O)C[C@]43C)[C@H]12` [MADECASSIC ACID]: in the assay with CCRF-CEM [1], the growth at 10 µM is 99.2%.

Regarding `COC(=O)[C@]12CC[C@@H](C)[C@H](C)[C@H]1C1=CC[C@@H]3[C@@]4(C)C[C@@H](OC(=O)/C=C/c5ccccc5)[C@H](O)[C@@](C)(CO)[C@@H]4[C@H](O)C[C@@]3(C)[C@]1(C)CC2`, in the assay on CCRF-CEM [1], the growth at 10 µM was -4.8%. Moreover, the GI50 in the assay with HCT-15, in the assay with UO-31 and in the assay on CCRF-CEM [2] was 2.4 µM throughout.

As for `COC(=O)[C@]12CC[C@@H](C)[C@H](C)[C@H]1C1=CC[C@@H]3[C@@]4(C)C/C(=N\O)[C@H](O)[C@@]5(C)COC(=C45)C[C@@]3(C)[C@]1(C)CC2`, the growth at 10 µM in the assay with CCRF-CEM [1] was -76.9%. Also, the GI50 in the assay with HCT-15, in the assay with UO-31 and in the assay with CCRF-CEM [2] was 6.6 µM in each case.

For `COC(=O)[C@]12CC[C@@H](C)[C@H](C)[C@H]1C1=CC[C@@H]3[C@@]4(C)CC(=O)[C@H](OC(=O)/C=C/c5ccccc5)[C@@]5(C)COC(=C45)C[C@@]3(C)[C@]1(C)CC2`, in the assay with CCRF-CEM [1], the growth at 10 µM was 78.2%.

Turning to `COC(=O)Nc1nc2cc(C(=O)c3cccs3)ccc2[nH]1`, the result with COLO 205 was Active.

`COC(=O)[C@]12CC[C@@H](C)[C@H](C)[C@H]1C1=CC[C@@H]3[C@@]4(C)C=C(O)C(=O)[C@@]5(C)COC(=C54)C[C@@]3(C)[C@]1(C)CC2`: in the assay with CCRF-CEM [1], the growth at 10 µM is -58.9%. Moreover, the GI50 in the assay with HCT-15, with UO-31 and in the assay on CCRF-CEM [2] was 8.9 µM each time.

With `COC(=O)[C@]12CC[C@@H](C)[C@H](C)[C@H]1C1=CC[C@@H]3[C@@]4(C)C[C@@H](O)[C@H](O)[C@@](C)(CO)[C@@H]4[C@H](O)C[C@@]3(C)[C@]1(C)CC2`, the growth at 10 µM in the assay with CCRF-CEM [1] was -54.1%. Also, the GI50 with HCT-15, in the assay with UO-31 and in the assay with CCRF-CEM [2] was 12.9 µM each time.

As for `COC(=O)[C@]12CC[C@@H](C)[C@H](C)[C@H]1C1=CC[C@@H]3[C@@]4(C)C[C@@H](OC(C)=O)[C@H](O)[C@@](C)(CO)[C@@H]4[C@H](O)C[C@@]3(C)[C@]1(C)CC2`, in the assay with CCRF-CEM [1], the growth at 10 µM is -79.2%. Moreover, the GI50 in the assay with HCT-15, in the assay on UO-31 and with CCRF-CEM [2] was 11 µM in each case.

On to `COC(=O)[C@]12CC[C@@H](C)[C@H](C)[C@H]1C1=CC[C@@H]3[C@@]4(C)C=C(O)C(=O)C(C)=C4CC[C@@]3(C)[C@]1(C)CC2`, for which the growth at 10 µM in the assay with CCRF-CEM [1] came to 31.7%. In addition, the GI50 in the assay on HCT-15, with UO-31 and with CCRF-CEM [2] was 12 µM in each case.

Regarding `COC(=O)[C@]12CC[C@@H](C)[C@H](C)[C@H]1C1=CC(=O)[C@@H]3[C@@]4(C)C[C@@H](O)[C@H](O)[C@@]5(C)COC(=C45)C[C@@]3(C)[C@]1(C)CC2`, the growth at 10 µM in the assay on CCRF-CEM [1] came to 51.5%.
